Laboratory results: ChEMBL document CHEMBL3108778, “Structure-activity relationships of synthetic cordycepin analogues as experimental therapeutics for African trypanosomiasis” (J Med Chem, 2013)
Calls of active or inactive are those of the source. The calls are words filed in the database; no cut-off is given here.

How the values were obtained:
[1] = system: Trypanosoma brucei brucei; assay: Trypanocidal activity against bloodstream stage of Trypanosoma brucei brucei AnTat1.1E after 72 hrs by WST-1 assay; format: functional, organism-based
In short: (§1)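 Bloodstream trypanosomes (6000/well) in log phase were treated in IMDM with 10% FCS for 72 h at 37 °C, 5% CO₂. Compounds were 11-step serial dilutions from DMSO stocks, final DMSO at most 0.25%. Controls were DMSO and 10 μM 3′-deoxyadenosine. Where stated, 1.5 μM deoxycoformycin was co-added. Readout was WST-1 for 2 h, A450. EC50 came from variable-slope nonlinear regression.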

L929 = assay: Cytotoxicity against mouse L929 cells assessed as cell viability after 72 hrs by WST-1 assay; format: cell-based; settings: L929, 72 h
In short: (§2)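 MOLT4 (10⁴/well) or L929 (5 × 10³/well) cells were kept in RPMI with 10% FCS and exposed to serial dilutions for 72 h at 37 °C, 5% CO₂. Final DMSO was at most 0.25%. Where stated, 1.5 μM deoxycoformycin was co-added. WST-1 was added for 2 h and A450 read. EC50 came from variable-slope nonlinear fits; triplicate cultures.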

[2] = system: Trypanosoma brucei brucei; assay: Trypanocidal activity against bloodstream stage of Trypanosoma brucei brucei AnTat1.1E infected in C57BL6J (B6) mouse assessed as reduction of parasitemia at 2 mg/kg, ip qd administered for 3 days measured after 40 days in presence of deoxycoformycin; format: functional, organism-based; design: dose 2 mg/kg
In short: (§3)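 Mice were infected ip with T. b. brucei AnTat1.1E and treated ip once daily starting 2 h later. Where stated, 0.2 mg/kg deoxycoformycin was co-given. Vehicle was PBS with 1.25% final DMSO. Parasitemia and weight were recorded every other day, then twice weekly after 30 days. At least six mice per group.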

Trypanosoma brucei [3] = assay: Trypanocidal activity against bloodstream stage of Trypanosoma brucei after 72 hrs by WST-1 assay in presence of deoxycoformycin; format: functional, organism-based; in short: as §1
MOLT-4 [4] = assay: Cytotoxicity against human MOLT4 cells assessed as cell viability after 72 hrs by WST-1 assay; format: cell-based; settings: MOLT-4, 72 h; in short: as §2
[5] = system: Trypanosoma brucei brucei; assay: Trypanocidal activity against bloodstream stage of Trypanosoma brucei brucei AnTat1.1E infected in C57BL6J (B6) mouse assessed as reduction of parasitemia at 2 mg/kg, ip qd measured after 30 days; format: functional, organism-based; design: dose 2 mg/kg; in short: as §3
Trypanosoma brucei [6] = assay: Trypanocidal activity against Trypanosoma brucei; format: functional, organism-based; in short: as §1
Trypanosoma brucei [7] = assay: Trypanocidal activity against bloodstream stage of Trypanosoma brucei after 72 hrs by WST-1 assay; format: functional, organism-based; in short: as §1
MOLT-4 [8] = assay: Cytotoxicity against human MOLT4 cells assessed as cell viability after 72 hrs by WST-1 assay in presence of deoxycoformycin; format: cell-based; settings: MOLT-4, 72 h; in short: as §2
[9] = Displacement of [2,8-3H]-adenosine from Trypanosoma brucei AT1/P2 expressed in bloodstream stage of Trypanosoma brucei brucei B48
In short: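 Bloodstream T. b. brucei B48 clone with endogenous TbAT1 deleted and TbAT1 overexpressed. Cells were incubated 20 s with 0.05 μM [2,8-³H]adenosine plus competitor (typically 10 nM–100 μM). Uptake was stopped with ice-cold 1 mM adenosine and centrifugation through oil. Ki came from competition curves, triplicates on at least three occasions.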

[10] = system: Trypanosoma brucei brucei; assay: Trypanocidal activity against bloodstream stage of Trypanosoma brucei brucei AnTat1.1E after 72 hrs by WST-1 assay in presence of adenosine kinase inhibitor ABT702; format: functional, organism-based
[11] = system: Trypanosoma brucei brucei; assay: Trypanocidal activity against bloodstream stage of Trypanosoma brucei brucei AnTat1.1E infected in C57BL6J (B6) mouse assessed as reduction of parasitemia at 4 mg/kg, ip qd administered for 10 days measured after 19 to 30 days; format: functional, organism-based; design: dose 4 mg/kg; in short: as §3
[12] = system: Trypanosoma brucei brucei; assay: Trypanocidal activity against bloodstream stage of Trypanosoma brucei brucei AnTat1.1E infected in C57BL6J (B6) mouse assessed as reduction of parasitemia at 4 mg/kg, ip qd administered for 10 days measured after 18 days; format: functional, organism-based; design: dose 4 mg/kg; in short: as §3
[13] = system: Trypanosoma brucei brucei; assay: Trypanocidal activity against bloodstream stage of Trypanosoma brucei brucei AnTat1.1E infected in C57BL6J (B6) mouse assessed as reduction of parasitemia at 4 mg/kg, ip qd administered for 3 days measured after 40 days in presence of deoxycoformycin; format: functional, organism-based; design: dose 4 mg/kg; in short: as §3
[14] = system: Trypanosoma brucei brucei; assay: Trypanocidal activity against bloodstream stage of Trypanosoma brucei brucei AnTat1.1E after 72 hrs by WST-1 assay in presence of deoxycoformycin; format: functional, organism-based; in short: as §1
[15] = Apparent permeability across basolateral to apical side in human Caco2 cells assessed as compound recovery at 10 uM by LC-MS/MS analysis; format: ADME, cell-based; settings: Caco-2, read-out: Papp
In short: (§4)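 Caco-2 monolayers (passage 94–105) were used on day 21 on permeable filters. Transport was run in both directions at pH 7.4 on both sides, 37 °C, 500 rpm stirring. The receiver side was sampled at 15, 30 and 60 min, the donor side at 60 min for mass balance. Mannitol served as integrity marker. LC-MS/MS used a 10–1000 nM external standard curve.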

[16] = Cmax in C57BL/6 mouse at 25 mg/kg, ip; format: ADME, organism-based; design: dose 25 mg/kg, route intraperitoneal; settings: in vivo
[17] = system: Trypanosoma brucei brucei; assay: Trypanocidal activity against bloodstream stage of Trypanosoma brucei brucei AnTat1.1E infected in acute C57BL6J (B6) mouse HAT model assessed as day of parasitemia relapse at 5 mg/kg, po qd administered for 5 days in presence of deoxycoformycin; format: functional
[18] = Apparent terminal half life in C57BL/6 mouse at 25 mg/kg, po; format: ADME, organism-based; design: dose 25 mg/kg, route oral; settings: in vivo, read-out: betat1/2(app) (converted)
Caco-2 = assay: Efflux ratio of apparent permeability across basolateral to apical side over apical to basolateral side in human Caco2 cells at 10 uM by LC-MS/MS analysis; settings: caco-2, 10 µM
[19] = system: Trypanosoma brucei brucei; assay: Trypanocidal activity against bloodstream stage of Trypanosoma brucei brucei AnTat1.1E infected in acute C57BL6J (B6) mouse HAT model assessed as reduction of parasitemia at 30 mg/kg, po qd administered for 6 days measured after 90 days; format: functional, organism-based; design: dose 30 mg/kg
[20] = Apparent permeability across apical to basolateral side in human Caco2 cells at 10 uM by LC-MS/MS analysis; format: ADME, cell-based; settings: Caco-2; in short: as §4
[21] = Tmax in C57BL/6 mouse at 25 mg/kg, po and ip; format: ADME, organism-based; design: dose 25 mg/kg, route oral; settings: in vivo
[22] = Apparent initial half life in C57BL/6 mouse at 25 mg/kg, ip; format: ADME, organism-based; design: dose 25 mg/kg, route intraperitoneal; settings: in vivo, read-out: alphat1/2(app) (converted)
[23] = Cmax in C57BL/6 mouse at 25 mg/kg, po; format: ADME, organism-based; design: dose 25 mg/kg, route oral; settings: in vivo
[24] = system: Trypanosoma brucei brucei; assay: Trypanocidal activity against bloodstream stage of Trypanosoma brucei brucei AnTat1.1E infected in acute C57BL6J (B6) mouse HAT model assessed as day of parasitemia relapse at 1 mg/kg, po bid administered for 5 days; format: functional
[25] = Fraction unbound in human plasma at 10 uM after 4 hrs by equilibrium dialysis method; format: ADME, cell-free
In short: (§5)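 Pooled human plasma (four donors) was spiked with 10 μM final compound. It was dialysed against isotonic phosphate buffer pH 7.4 for 4 h at 37 °C by rapid equilibrium dialysis. A separate sealed plasma sample was held 4 h at 37 °C for stability. Samples were methanol-precipitated and quantified by LC-MS/MS.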

[26] = Apparent permeability across apical to basolateral side in human Caco2 cells assessed as compound recovery at 10 uM by LC-MS/MS analysis; format: ADME, cell-based; settings: Caco-2, read-out: Papp; in short: as §4
[27] = Apparent initial half life in C57BL/6 mouse at 25 mg/kg, po; format: ADME, organism-based; design: dose 25 mg/kg, route oral; settings: in vivo, read-out: alphat1/2(app) (converted)
[28] = system: Trypanosoma brucei brucei; assay: Trypanocidal activity against bloodstream stage of Trypanosoma brucei brucei AnTat1.1E infected in acute C57BL6J (B6) mouse HAT model assessed as day of parasitemia relapse at 15 mg/kg, po qd administered for 5 days; format: functional
[29] = Metabolic stability in human plasma at 10 uM measured over 4 hrs by LC-MS/MS analysis; format: ADME, cell-free; settings: read-out: Stability; in short: as §5
[30] = system: Trypanosoma brucei brucei; assay: Trypanocidal activity against bloodstream stage of Trypanosoma brucei brucei AnTat1.1E infected in acute C57BL6J (B6) mouse HAT model assessed as day of parasitemia relapse at 5 mg/kg, po qd administered for 5 days; format: functional
[31] = Apparent permeability across basolateral to apical side in human Caco2 cells at 10 uM by LC-MS/MS analysis; format: ADME, cell-based; settings: Caco-2; in short: as §4
Liver microsome = assay: Metabolic stability in human liver microsomes at 1 uM by LC-MS/MS analysis; format: ADME
In short: (§6)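 Pooled human or male CD-1 mouse liver microsomes (0.5 mg/mL) were incubated with 1 μM compound in 0.1 M phosphate pH 7.4, started with 1 mM NADPH. Sampling was at 0, 5, 15 and 40 min, quenched with cold acetonitrile containing warfarin internal standard. Analysis was LC-MS/MS on a relative basis; intrinsic clearance by the well-stirred model. Midazolam and dextromethorphan were CYP controls.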

[32] = Apparent terminal half life in C57BL/6 mouse at 25 mg/kg, ip; format: ADME, organism-based; design: dose 25 mg/kg, route intraperitoneal; settings: in vivo, read-out: betat1/2(app) (converted)
[33] = Metabolic stability in CD-1 mouse liver microsomes at 1 uM by LC-MS/MS analysis; format: ADME, Microsome; in short: as §6

Compound: Nc1nc(NCCO)nc2c1ncn2[C@@H]1O[C@H](CO)C[C@H]1O
- IC50 ([1]; read-out: IC50): > 50000 nM

Compound: Nc1ncnc2c1ncn2[C@@H]1O[C@H](CO)C[C@H]1O [CORDYCEPIN]
- IC50 (L929): 28700 nM
- Activity [2]: Active
- IC50 (Trypanosoma brucei [3]): 1.2 nM
- IC50 (MOLT-4 [4]): ≥ 100000 nM
- Activity [5]: inactive
- IC50 ([1]; read-out: IC50): 30 nM
- IC50 (Trypanosoma brucei [6]): 32 nM
- IC50 (Trypanosoma brucei [7]): 42 nM
- IC50 (MOLT-4 [8]): 100 nM
- Ki [9]: 180 nM
- Activity [10]: inactive

Compound: CCCCCCCC(=O)Nc1ncnc2c1ncn2[C@@H]1O[C@H](CO)C[C@H]1O
- Activity [11]: inactive
- IC50 (L929): 18600 nM
- Activity [12]: Active
- IC50 ([1]; read-out: IC50(app)): 28 nM
- Activity [13]: Active
- IC50 [14]: 1 nM

Compound: OC[C@@H]1C[C@@H](O)[C@H](n2cnc3cncnc32)O1
- IC50 (L929): > 100000 nM
- IC50 ([1]; read-out: IC50): 8790 nM

Compound: Nc1nc(F)nc2c1ncn2[C@@H]1O[C@H](CO)[C@@H](O)[C@H]1O
- IC50 ([1]; read-out: IC50): > 100000 nM
- Ki [9]: 2710 nM

Compound: Nc1nc(F)nc2c1ncn2[C@@H]1O[C@H](CO)C[C@H]1O
- recovery at 10 µM [15]: 104%
- Cmax [16]: 9.17 µM
- Time [17]: 5 days
- half-life [18]: 408 min
- Ratio (Caco-2): 0.5
- Activity [19]: Active
- Papp A→B at 10 µM [20]: 3 ×10⁻⁶ cm/s
- Tmax [21]: 30 min
- half-life [22]: 36 min
- IC50 (Trypanosoma brucei [3]): 170 nM
- IC50 (MOLT-4 [4]): 2440 nM
- Cmax [23]: 4 µM
- Time [24]: 2 days
- IC50 ([1]; read-out: IC50): 170 nM
- fraction unbound at 4 h, 10 µM [25]: 1
- recovery at 10 µM [26]: 102%
- half-life [27]: 54 min
- Time [28]: 7 days
- IC50 (Trypanosoma brucei [7]): 176 nM
- remaining at 4 h, 10 µM [29]: 98%
- Time [30]: 7 days
- Papp B→A at 10 µM [31]: 1.4 ×10⁻⁶ cm/s
- IC50 (MOLT-4 [8]): 2130 nM
- Stability (Liver microsome): Stable
- half-life [32]: 366 min
- Ki [9]: 960 nM
- Activity [10]: inactive
- Stability [33]: Stable

Compound: Nc1ncnc2c1ncn2[C@@H]1O[C@H](CO)[C@H]2O[C@H]21
- IC50 ([1]; read-out: IC50): > 100000 nM

Compound: Nc1[nH]cnc2ncnc1-2 [ADENINE]
- Ki [9]: 280 nM

Compound: Nc1nc(F)nc2c1ncn2[C@@H]1O[C@H](CO)C[C@@H]1O
- IC50 ([1]; read-out: IC50): > 100000 nM

Compound: Nc1nc(Cl)nc2c1ncn2[C@@H]1O[C@H](CO)[C@@H](O)[C@H]1O
- Ki [9]: 9650 nM

Compound: Nc1[nH]c(Cl)nc2ncnc1-2
- Ki [9]: 2600 nM

Compound: Nc1nc(Cl)nc2c1ncn2[C@@H]1O[C@H](CO)C[C@H]1O
- IC50 ([1]; read-out: IC50): > 50000 nM
- Ki [9]: 3970 nM

Compound: Nc1ncnc2c1ncn2[C@@H]1O[C@H](CO)[C@@H](O)[C@@H]1O [VIDARABINE]
- IC50 ([1]; read-out: IC50): > 100000 nM

Compound: Nc1nc(F)nc2nc[nH]c12
- IC50 ([1]; read-out: IC50): > 100000 nM
- Ki [9]: 900 nM

Compound: OC[C@H]1O[C@@H](n2cnc3cncnc32)[C@H](O)[C@@H]1O [NEBULARINE]
- IC50 (L929): 2370 nM
- IC50 ([1]; read-out: IC50): 1150 nM
